Among the data in ChEMBL document CHEMBL1147172, “The synthesis of alpha,beta-unsaturated carbonyl derivatives with the ability to inhibit both glutathione S-transferase P1-1 activity and the proliferation of leukemia cells” (2007) are GI50 values, retold here.

The test system of this test is HL-60. Briefly: Antiproliferative activity against human HL60 cells after 72 hrs. It is filed as functional. Particulars: HL-60, 72 h. Summed up:
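HL-60 cells grown in RPMI-1640 with 10% heat-inactivated FBS, penicillin, streptomycin and L-glutamine. Cells seeded at 1 × 10⁵ cells/mL and exposed to a range of compound concentrations for 72 h. Total cells (trypan blue positive and negative) counted by haemocytometer. Treated/untreated cell-number ratio used to calculate GI50.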

By GI50 is commonly meant the concentration giving 50% growth inhibition. A high value points to less potent growth inhibition.

Each structure is given as a SMILES string.

The compound `C=C(CCCC)C(=O)c1ccc(OCC(=O)OC)c(C)c1C` showed a GI50 of 8.6 µM.
To `C=C(CC)C(=O)c1ccc(OC(C)C(=O)OC)c(C)c1C` (stereo not drawn) belongs 4.6 µM; to `C=C(C)C(=O)c1ccc(OC(C)C(=O)OC)c(C)c1C` (stereo not drawn), 6 µM; to `C=C(C)C(=O)c1ccc(OC(C)C(=O)O)cc1C` (stereo not drawn), more than 60 µM.
Take `C=C(CC)C(=O)c1ccc(OC(C)C(=O)O)cc1C` (stereo not drawn): the GI50 is more than 60 µM.
To `C=C(C)C(=O)c1ccc(OCC(=O)O)cc1C` belongs more than 60 µM; to `C=C(CC)C(=O)c1ccc(OCC(=O)O)cc1C`, more than 60 µM.
Regarding `C=C(CCC)C(=O)c1ccc(OC(C)C(=O)O)c(C)c1C` (stereo not drawn), the GI50 turned out to be 11.2 µM.
Compound `C=C(CCCC)C(=O)c1ccc(OC(C)C(=O)O)c(C)c1C` (stereo not drawn) came in with a GI50 of 12.1 µM.
Take `C=C(CCCC)C(=O)c1ccc(OCC(=O)O)c(C)c1C`: growth was halved (GI50) at 14.4 µM.
The compound `C=C(CCC)C(=O)c1ccc(OC(C)C(=O)OC)c(C)c1C` (stereo not drawn) came in with a concentration for 50% growth inhibition (GI50) of 5.6 µM.
`C=C(CCCC)C(=O)c1ccc(OC(C)C(=O)OC)c(C)c1C` (stereo not drawn) yielded a GI50 of 5.2 µM.
Regarding `C=C(CC)C(=O)c1ccc(OC(C)C(=O)O)cc1Br` (stereo not drawn), the GI50 was more than 60 µM.
`C=C(CC)C(=O)c1ccc(OCC(=O)O)cc1Br` returned a GI50 of more than 60 µM.
Compound `C=C(C)C(=O)c1ccc(OCC(=O)O)cc1Cl` came in with a GI50 of more than 60 µM.
Compound `C=C(C)C(=O)c1ccc(OC(C)C(=O)O)cc1Cl` (stereo not drawn) registered a 50% growth inhibitory concentration (GI50) of more than 60 µM.
The compound `C=C(CC)C(=O)c1ccc(OC(C)C(=O)O)cc1Cl` (stereo not drawn) showed a GI50 of more than 60 µM.
`C=C(CCC)C(=O)c1ccc(OCC(=O)OC)c(C)c1C` returned a GI50 of 8.6 µM.
For the compound `C=C(CC)C(=O)c1ccc(OCC(=O)OC)c(Cl)c1Cl`, the GI50 was determined as 3.9 µM.
To `C=C(C)C(=O)c1ccc(OC(C)C(=O)O)cc1Br` (stereo not drawn) belongs more than 60 µM; to `C=C(CC)C(=O)c1ccc(OCC(=O)O)cc1Cl`, more than 60 µM; to `C=C(CCC)C(=O)c1ccc(OCC(=O)O)c(C)c1C`, 19.3 µM.
In turn, `C=C(CC)C(=O)c1ccc(OCC(=O)O)c(Cl)c1Cl` [ETHACRYNIC ACID] showed a GI50 of 44.2 µM.
